# Assay outcomes: PubChem, The Scripps Research Institute Molecular Screening Center
# UHRF1 binding – blocks human UHRF1 binding to methylated DNA; hit rate 0.75% among 370,000; inhibition, % at 4.4 µM; UHRF1 binding to methylated oligo, TR-FRET; Q96T88; AID 687016;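 note: UHRF1 SRA domain binding a hemimethylated CpG hairpin DNA probe; 0% = median of test compound wells and 100% = reference inhibitor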
# TDP2 absorb – blocks human TDP2 phosphodiesterase activity. recombinant TDP2, T5PNP hydrolysis, p-nitrophenol absorbance 415 nm. inhibition, % at 12.8 µM. O95551. hit rate 0.34% among 370,000;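 active = inhibition above the mean of all tested compounds plus 3 SD, set per campaign, cut at about 25% in these data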;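 note: 0% = DMSO with enzyme and 100% = buffer with substrate but no TDP2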
#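 Assay system: recombinant human TDP2 / Reagent: T5PNP substrate at 5 mM, a TopII-DNA adduct mimic / Measured by: epi absorbance from released p-nitrophenol / Evaluation: % inhibition relative to enzyme-containing and enzyme-free wells / Control set: enzyme-free and DMSO wells / Replicates: each compound tested once, singlicate / Schedule: enzyme reaction with compound for 2 h at 37 °C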
# LEDGF integ inh – blocks HIV-1 LEDGF/p75-dependent DNA integration; inhibition, % at 3.7 µM; hit rate 0.64% among 370,000; TR-FRET IN-LEDGF/p75 DNA integration, Eu/Cy5;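 active = inhibition above the screen-wide mean plus 3 SD, cut at about 13% in these data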;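 note: signal is the Cy5 over europium emission ratio at 671 and 618 nm; 0% = plate median of compound wells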
# MBD2 DNA inh – blocks human MBD2 binding to methylated DNA. TR-FRET, MBD2 binding to methylated oligonucleotide. inhibition, % at 4.4 µM. hit rate 0.31% among 370,000. AID 686964; in the data active = inhibition above about 13%
# Target sequence (Q9UBB5 whole entry, looked up): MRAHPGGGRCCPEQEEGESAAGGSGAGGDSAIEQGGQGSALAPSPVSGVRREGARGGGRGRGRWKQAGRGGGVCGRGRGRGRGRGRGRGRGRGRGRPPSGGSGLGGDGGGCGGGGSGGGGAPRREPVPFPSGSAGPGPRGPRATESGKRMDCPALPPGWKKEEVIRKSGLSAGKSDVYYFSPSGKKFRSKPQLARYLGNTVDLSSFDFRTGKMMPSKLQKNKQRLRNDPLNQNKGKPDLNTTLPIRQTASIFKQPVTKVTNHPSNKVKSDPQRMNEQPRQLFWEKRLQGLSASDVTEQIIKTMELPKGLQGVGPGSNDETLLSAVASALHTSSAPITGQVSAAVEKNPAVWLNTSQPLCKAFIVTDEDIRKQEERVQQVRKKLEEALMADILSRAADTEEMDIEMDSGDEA
# UHRF1 ctr MBD2 – counter-screen for MBD2 inhibitors: human UHRF1 methylated DNA binding inhibitors; hit rate 25% among 1,000; UHRF1 binding to methylated oligonucleotide, TR-FRET; inhibition, % at 4.4 µM; shares compounds with MBD2 DNA inh;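 note: UHRF1 SRA domain binding a labeled hemimethylated CpG hairpin DNA; 0% = vehicle only and 100% = reference inhibitor with vehicle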
# MBD2 confirm – MBD2-DBD methyl-DNA binding inhibition, TR-FRET confirmation; inhibition, % at 4.4 µM; AID 720531; TR-FRET MBD2-DBD binding to methylated oligonucleotide; shares compounds with MBD2 DNA inh; hit rate 26% among 1,000; in the data active = inhibition above about 14%
# * hit, by the source's call; · = no result given. In the library only some 1.6% were active in any assay of this set; here they are far more common. Cut-off read from the data, not from the text of the source, unless noted: active = inhibition above about 21%; inactive = the rest.
SMILES,UHRF1 binding,TDP2 absorb,LEDGF integ inh,MBD2 DNA inh,UHRF1 ctr MBD2,MBD2 confirm
COc1cc(N(C)C)ccc1C=c1c2ccccc2n2c1cc(-c1ccccc1)[n+]2C,43*,10,-1,27*,62*,58*
COC(=O)c1ccc(C(=O)OC)c(NC(=S)N2CCCC(CO)C2)c1 (configuration not stated),1,4,0,24*,1,4
CCOC(=O)CC[C@@]1(C(=O)OCC)C[C@@H](CC(=O)N2CCOCC2)C(=O)N2CCCC=C21,0,4,-2,-1,·,·
CN(Cc1ccc(Cl)cc1)C(=O)c1ccc(S(=O)(=O)NCc2ccco2)cc1,5,-4,-6,37*,6,1
COc1ccc(S(=O)(=O)N2CCN(C(=O)CCc3c[nH]c4ccccc34)CC2)cc1,2,13,-6,48*,6,5
COC(=O)C1CN(Cc2cn(Cc3ccc(Cl)cc3)nn2)CCS(=O)(=O)N1Cc1ccccc1 (configuration not stated),12,2,1,8,·,·
COc1ccc(Cn2c(NC(=O)c3ccccc3)nc(Cc3ccccc3)c2-c2ccccc2)cc1,-2,1,6,2,·,·
Nn1c(-c2ccc(O)cc2)nnc1-c1ccc(O)cc1,2,-11,2,23*,5,3
CC(C)(C)C(=O)NC1CCN(S(=O)(=O)c2ccccc2F)CC1,-1,10,4,15*,7,3
CCCSc1nc(C)c(-c2csc(C(C#N)=C3CCCC3)n2)cc1C#N,17,-4,2,16*,7,6
Cc1ccc(OCC(=O)c2c(N)n(C)c(=O)n(C)c2=O)c([N+](=O)[O-])n1,23*,-4,12,19*,35*,17*
CCOc1ccc(C2SCC(=O)N2c2c(C)n(C)n(-c3ccccc3)c2=O)cc1 (configuration not stated),6,-3,-5,16*,10,3
CCOC(=O)N1CCN(C(=O)C[C@@H]2C[C@@]3(C(=O)OCC)CCCC=C3N(CCC3=CCCCC3)C2=O)CC1,1,-8,0,20*,7,5
Cc1ccc(N2C(=O)CCC2(C(N)=O)c2ccccc2)cc1 (configuration not stated),-1,0,-2,1,·,·
COC(=O)[C@]12C[C@H](CC(=O)N3CCSCC3)C(=O)N(Cc3cccc4ccccc34)C1=C[C@H](C1CCCC1)O[C@@H]2C,3,-5,1,-4,·,·
COC(=O)[C@]12C[C@H](CC(=O)NCC3CCCCC3)C(=O)N(Cc3ccccc3)C1=C[C@H](C1CCCC1)O[C@@H]2C,1,-1,2,12,·,·
Cc1onc(-c2ccccc2Cl)c1C(=O)N1CCC(Cc2ccccc2)CC1,29*,-14,1,16*,8,2
CC(=O)Nc1sc2c(c1-c1nc3ccccc3s1)CN(C(C)C)CC2,3,-5,2,36*,24*,57*
O=C(O)C1CCCCC1C(=O)Nc1cccc(Br)c1 (configuration not stated),67*,-13,5,40*,63*,41*
Cc1ccc(-n2nc3c(c2NC(=O)C2CC2)CS(=O)(=O)C3)cc1C,0,2,-1,6,·,·
O=C(CNC(=O)c1ccccc1)OCN1C(=O)c2ccccc2C1=O,2,0,-1,15*,8,4
COC(=O)C[C@H]1CC[C@@H]2[C@@H](COc3ccc(NC(=O)c4ccccc4)cc3C(=O)N2C)O1,-2,2,1,-4,·,·
CC(C)C[C@H]1COc2ccc(Cl)cc2S(=O)(=O)N1,-3,-1,-1,-5,·,·
O=S(=O)(Nc1nc2ccccc2s1)c1cc(F)ccc1F,1,-15,5,-6,·,·
COc1ccccc1N1CCN(C(=O)C(C)CS(=O)(=O)c2ccc3c(c2)NC(=O)CS3)CC1 (configuration not stated),83*,-6,57*,77*,15,8
SMILES,UHRF1 binding,TDP2 absorb,LEDGF integ inh,MBD2 DNA inh,UHRF1 ctr MBD2,MBD2 confirm
CCN(C[C@H]1N[C@@](C)(C(=O)OC)[C@H]2C(=O)N(C)C(=O)[C@@H]12)C(=O)Nc1ccc(C(F)(F)F)cc1,22*,1,1,15*,8,3
Cc1ccc(C2NC(=S)NC3=C2C(=O)CCC3)cc1 (configuration not stated),24*,2,-3,14*,1,2
CCn1c2ccccc2c2cc(NC(=O)c3cc4c(C)nn(-c5ccccc5)c4s3)ccc21,1,-3,0,-5,·,·
Cc1ccc(CNC(=O)OC(C)(C)C)c(/C=C/S(=O)(=O)NCc2ccc(F)cc2)c1,-1,-6,7,2,·,·
O=C(Nc1nc2ncccn2c1-c1ccc(F)cc1)C1CC1,1,-5,2,-3,·,·
O=C1C(NC(=O)N2c3ccccc3C=Cc3ccccc32)CCCCN1Cc1cccc(Cl)c1 (configuration not stated),-1,-11,-4,1,·,·
CCN(C[C@H]1N[C@@](C)(C(=O)OC)[C@H]2C(=O)N(C)C(=O)[C@@H]12)S(=O)(=O)c1ccccc1,0,7,-2,0,·,·
O=C(NCc1ccccc1)[C@@H]1CCCN1C(=O)[C@H]1CCCN1C(=O)c1ccc(Cl)c(Cl)c1,-1,11,-4,0,·,·
CCN(CC)CCCNc1nc2cc(OC)c(OC)cc2c2nc(-c3ccccc3)nn12,35*,3,1,35*,56*,57*
CCN(CC)S(=O)(=O)c1ccc(N2CCOCC2)c(NC(=O)c2ccc(C#N)cc2)c1,25*,3,0,14*,9,5
O=C(CSc1cccc[n+]1[O-])Nc1cc([N+](=O)[O-])ccc1Cl,1,4,-2,13*,10,5
COc1cc2cc(CCCOC(=O)c3ccc(C(F)(F)F)cc3)oc(=O)c2cc1OC,2,-4,2,20*,2,8
CCN1C(=O)CC(N2CCC(C(=O)N3CCOCC3)CC2)C1=O (configuration not stated),23*,-4,1,15*,8,3
Cc1cccc(NC(=O)NN(C(=O)c2ccccc2Cl)C(C)(C)C)c1,-1,13,-4,-3,·,·
COc1ccc(C)cc1NC(=O)C1CCN(C(=O)c2ccco2)CC1,-2,-7,3,14*,9,3
CCOC(=O)N1CCN(C(=O)C[C@H]2C[C@@]3(C(=O)OC)C(=C[C@H](COCc4ccccc4)O[C@@H]3C)N(Cc3ccc(Cl)cc3Cl)C2=O)CC1,2,8,-2,2,·,·
O=C(CCc1ccccc1-c1ccccc1CCNC(=O)c1cccc(F)c1)NCc1ccccc1,2,4,-3,6,·,·
CC(=O)Nc1sc2c(c1-c1nc3ccccc3s1)CCCN(C(C)C)C2,28*,-1,3,50*,35*,55*
O=C(c1ccccc1F)c1cc2c(cc1[N+](=O)[O-])OCCO2,18,-10,1,15*,7,1
CCN(CC)c1ccc(C2C(C(=O)Nc3ccccn3)=C(C)NC3=C2C(=O)CC(C)(C)C3)cc1 (configuration not stated),-4,7,-1,-1,·,·
